Results reported in ChEMBL document CHEMBL4513216, “Probing the Open Global Health Chemical Diversity Library for Multistage-Active Starting Points for Next-Generation Antimalarials” (ACS Infect Dis, 2020).

Test: Toxicity liver stage against HepG2, at 10uM
Assay type: cell-based
Parameters: test concentration 10 uM, cell line HepG2-A16-CD81EGFP
Conditions: human, HepG2-A16-CD81EGFP cells; read-out: INHIBITION
In short: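 Uninfected HepG2-A16-CD81EGFP cells, 3 × 10^3 per well, 1536-well, plated on prespotted compound at 10 μM final, parasite-free screening media added to match infected plates; puromycin 10 μM positive, DMSO 0.5% negative; run in parallel with 48 h PbLuc assay at 37 °C, 5% CO2; viability by CellTiter-Glo luminescence, normalized to controls.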
In the case of `Cn1cccc1C(=O)N1C[C@H]2CN(CCN3CCCC3)C(=O)[C@H]2C1`, the cytotoxicity at 10 µM is reported as -119%. With `CN(C)C(=O)CNC(=O)c1ccn(-c2ccc3ccccn23)n1` the cytotoxicity at 10 µM was 0.74%. `O=C1CC[C@@H]2[C@@H](CCN2C(=O)c2ccsc2)N1CC1CC1` showed a cytotoxicity at 10 µM of -10.9%. In the case of `CN(C)[C@@H]1CCN(C(=O)c2ccsc2)[C@H]1Cc1cnn(C)c1`, the cytotoxicity at 10 µM is reported as -6.18%. `CNC(C(=O)N1CCC(c2nccn2C(C)C)CC1)c1ccccc1` (stereo not given) gave a cytotoxicity at 10 µM of 0.258%. For `Oc1ccccc1N1CCN(c2ncnc3sc4c(c23)CCNC4)CC1`, the cytotoxicity at 10 µM was 4.36%. Work on `CCCn1c(C)c(CC(=O)N(C)CCO)c2c1CC(C)(C)CC2=O` yielded a cytotoxicity at 10 µM of -3.64%. In the case of `Cc1cc(N2CCCN3CCC[C@H]3C2)n2nc(C)c(C)c2n1`, the cytotoxicity at 10 µM is reported as 4.37%. Work on `COc1ccc(C(=O)N2CCOC(Cc3cccc(C(F)(F)F)c3)C2)o1` (stereo not given) yielded a cytotoxicity at 10 µM of -0.869%. For `O=C1CCC2(CCCN(C(=O)c3ccoc3)C2)CN1CCc1c[nH]cn1` (stereo not given), the cytotoxicity at 10 µM was 4.54%. Molecule `CC(C)N1CCCC(C(=O)N2CCN(c3cnn(C)c(=O)c3)CC2)C1` (stereo not given) has a cytotoxicity at 10 µM of -3.75%. Molecule `CCN(Cc1noc(C2CC2)n1)C(=O)c1onc2ccccc12` has a cytotoxicity at 10 µM of 1.61%. `CCn1c(C2CCN(C(=O)c3ccc4sc(C)nc4c3)CC2)n[nH]c1=O` showed a cytotoxicity at 10 µM of -18%. `CCC[C@H]1CN(c2nc(CO)cs2)C[C@@H]1NC(=O)C1CCC1` gave a cytotoxicity at 10 µM of 6.07%. For `CCC1(O)CCCN(c2nc(C(C)(C)C)nc3c2cnn3C)C1` (stereo not given), the cytotoxicity at 10 µM was -52.9%. In the case of `Cc1cc(N(C)CCn2ccnc2C)n2nccc2n1`, the cytotoxicity at 10 µM is reported as 4.09%. For `Cc1nsc(NC(=O)N2CCCCC2CCCO)n1` (stereo not given), the cytotoxicity at 10 µM was -46.3%. `O=C(CCc1cn[nH]c1)N1CCC(C2CCN(c3ncccn3)CC2)C1` (stereo not given) showed a cytotoxicity at 10 µM of 10.2%. `CN(Cc1cc(C(C)(C)C)n[nH]1)C(=O)c1ccc2nccn2c1` gave a cytotoxicity at 10 µM of -7.01%. With `Cc1nsc(NC(=O)N2CCN(Cc3ccc(F)cc3)C(=O)C2)n1` the cytotoxicity at 10 µM was 1.07%. For `OCCN1CCN(Cc2coc(-c3cccc(F)c3)n2)CC1`, the cytotoxicity at 10 µM was -21.6%. In the case of `CC(=O)c1ccc(N2CCN(C(=O)NCc3cc[nH]n3)CC2)cc1`, the cytotoxicity at 10 µM is reported as -2.17%. Work on `COc1c(CNC2CCN(C(=O)C(C)C)CC2)c(C(C)C)nn1C` yielded a cytotoxicity at 10 µM of 1.25%. `CC(C(=O)N1CCCN(Cc2cnn(C(C)C)c2)CC1)n1ccnc1` (stereo not given) gave a cytotoxicity at 10 µM of -11.8%. With `CS(=O)(=O)NCC1CCCN(C(=O)COCC2CC2)C1` (stereo not given) the cytotoxicity at 10 µM was 4.28%. `COc1ncccc1CNC(=O)N(Cc1ccc(F)cc1F)C1CC1` gave a cytotoxicity at 10 µM of 0.139%. With `COCCNC(=O)CN1CCC(N2CCN(C)C2=O)CC1` the cytotoxicity at 10 µM was 0.621%. For `OC(COCc1ccccc1Cl)CN1CCC(c2ccn[nH]2)CC1` (stereo not given), the cytotoxicity at 10 µM was -15.1%. With `CCc1ncc2c(n1)CN(C(C)C(=O)Nc1ccc(Cl)cn1)CC2` (stereo not given) the cytotoxicity at 10 µM was -0.915%. Work on `Cc1nc(CN(C)C2CCN(Cc3nc4ccccc4n3C)C2)no1` (stereo not given) yielded a cytotoxicity at 10 µM of -9.26%. Molecule `CCC(CC)NC(=O)Cn1cc(-c2ccccc2)cn1` has a cytotoxicity at 10 µM of -0.0581%. `Cc1nn(C)c(C)c1C1CCCN1CC(=O)Nc1cccnc1` (stereo not given) gave a cytotoxicity at 10 µM of -31.7%. Work on `CC(C)c1nnc(CN2CCCC2Cn2cncn2)o1` (stereo not given) yielded a cytotoxicity at 10 µM of -11.1%. `COc1cccc(OCCNCc2c(C)nn(C)c2N(C)C)c1` showed a cytotoxicity at 10 µM of 1.25%. Molecule `O=C1CCC2(CCC(NCc3cccnc3)CC2)N1Cc1ccccc1` (stereo not given) has a cytotoxicity at 10 µM of -2.04%. `COc1cc(N2CCCn3cnc(COC(C)C)c3C2)ncn1` gave a cytotoxicity at 10 µM of -5.3%. Molecule `O=C(NCc1cccnc1)[C@H]1C[C@@H]2CCN(c3ccncn3)C[C@H]2O1` has a cytotoxicity at 10 µM of 7.95%. Molecule `O=C(CN1CC(c2nc(C3CC3)no2)C1)NCC1CCCO1` (stereo not given) has a cytotoxicity at 10 µM of -6.66%. For `Cc1nc(CN2C[C@@H]3CCCO[C@@H]3[C@H](NC(=O)CC3CC3)C2)cs1`, the cytotoxicity at 10 µM was 9.2%. With `Cc1oncc1C(=O)N[C@@H]1CN(CC2CC2)C[C@@H]2CCCO[C@@H]21` the cytotoxicity at 10 µM was -103%. Work on `C[C@H]1CN(c2ccccn2)C[C@@]12CCN(Cc1cccnc1)C2=O` yielded a cytotoxicity at 10 µM of -1.16%. Molecule `C[C@@H]1CN(C(=O)c2ccc[nH]2)C[C@]12CCN(CCN1CCCC1)C2=O` has a cytotoxicity at 10 µM of 10.4%. Molecule `Cc1nnc(N2C[C@H](OCc3cccnc3)[C@H]3OCCC[C@H]32)s1` has a cytotoxicity at 10 µM of 10.8%. For `Cc1noc2nc(C3CCN(Cc4cccnc4)CC3)cc(C(F)F)c12`, the cytotoxicity at 10 µM was -2.5%. Work on `CN(C)C(=O)N1CCC(c2nc3ccc(N4CCCC4)cn3n2)CC1` yielded a cytotoxicity at 10 µM of 3.16%. Molecule `CN(C)CCNC(=O)c1nc2c(s1)CCCN2C(=O)C1CC1` has a cytotoxicity at 10 µM of -108%. `c1cnc(N2CCO[C@H]3CN(CC4CCOCC4)C[C@H]32)nc1` gave a cytotoxicity at 10 µM of -95.9%. For `Cc1ccnc(C(=O)N2C[C@@H]3CN(S(C)(=O)=O)CCO[C@@H]3C2)c1`, the cytotoxicity at 10 µM was -3.92%. For `Cc1ccc(CC(=O)N2CC[C@@H]3CN(CCN(C)C)CCO[C@@H]3C2)cc1`, the cytotoxicity at 10 µM was 2.73%. For `CC(C)NC(=O)[C@H]1C[C@@H]2[C@@H](C1)OCCN2CC1CC1`, the cytotoxicity at 10 µM was -6.13%. For `O=C(c1cccnc1)N1CCn2nnc(COc3cccnc3)c2C1`, the cytotoxicity at 10 µM was 3.34%. `COCCN1CCC2(CCCN(c3ncccn3)C2)C1` (stereo not given) gave a cytotoxicity at 10 µM of 1.36%. `CNC(=O)c1ccc(CN(C(C)C)C(C)C)o1` gave a cytotoxicity at 10 µM of -1.88%. In the case of `O=C(NCC1CCCCC1)N1C[C@@H]2C[C@H](C(=O)N3CCCC3)[C@H](C1)O2`, the cytotoxicity at 10 µM is reported as -2.48%. In the case of `O=C(c1ccc2c(c1)[nH]c(=O)n2C1CCC(O)CC1)N1CCOCC1` (stereo not given), the cytotoxicity at 10 µM is reported as -41.4%.
